According to PMC5126733 (Journal of medicinal chemistry, 2015):
One block for each compound: values may come before it.

Tests used:
recombinant human ER-α = target: T1, recombinant human ER-α (Homo sapiens, UniProt P03372); conditions: at 100 μM compound; compound 7; cited from earlier work
T1 sequence (P03372 1-595): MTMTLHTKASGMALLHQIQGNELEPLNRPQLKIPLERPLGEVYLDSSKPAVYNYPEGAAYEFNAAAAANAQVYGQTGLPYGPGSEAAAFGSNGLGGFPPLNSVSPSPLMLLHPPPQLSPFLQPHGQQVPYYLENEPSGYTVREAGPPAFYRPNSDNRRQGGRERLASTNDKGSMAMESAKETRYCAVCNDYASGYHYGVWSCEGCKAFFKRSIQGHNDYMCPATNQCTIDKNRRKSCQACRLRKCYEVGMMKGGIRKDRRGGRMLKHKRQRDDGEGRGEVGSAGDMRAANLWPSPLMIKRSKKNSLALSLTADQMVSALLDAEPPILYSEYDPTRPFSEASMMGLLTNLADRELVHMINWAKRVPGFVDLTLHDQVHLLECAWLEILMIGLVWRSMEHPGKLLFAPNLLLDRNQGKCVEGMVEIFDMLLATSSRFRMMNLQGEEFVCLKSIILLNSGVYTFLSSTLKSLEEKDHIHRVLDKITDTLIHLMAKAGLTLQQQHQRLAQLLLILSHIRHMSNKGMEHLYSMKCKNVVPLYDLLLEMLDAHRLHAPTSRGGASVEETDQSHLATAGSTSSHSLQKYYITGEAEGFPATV

ER in MCF-7-2a cells = conditions: cited from earlier work
[1] = test system: progesterone receptor (PGR) mRNA expression in MCF-7 human breast cancer cells; assay: Antagonism of β-estradiol; format: cell-based; conditions: MCF-7 cells, 1 μM compound, 10 nM E2, 24 h
Summary of the method: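 MCF-7 cells were grown in MEM with 10% FBS at 37 °C in 5% CO2, then preconditioned 72 h in charcoal-stripped FBS. They were treated 24 h with 1 μM test compound, vehicle (0.1% methanol) or a positive-control antiestrogen, all with 10 nM E2. PGR mRNA was measured by TaqMan RT-qPCR (40 cycles), normalized to GAPDH by 2−ΔΔCt, and expressed as % of E2-stimulated expression.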

[2] = target: T2, recombinant human aromatase (CYP19) (Homo sapiens, UniProt P11511); assay: Inhibition of recombinant human aromatase; format: biochemical; conditions: ratio of aromatase IC50 values vs compound 7
T2 sequence (P11511 1-503): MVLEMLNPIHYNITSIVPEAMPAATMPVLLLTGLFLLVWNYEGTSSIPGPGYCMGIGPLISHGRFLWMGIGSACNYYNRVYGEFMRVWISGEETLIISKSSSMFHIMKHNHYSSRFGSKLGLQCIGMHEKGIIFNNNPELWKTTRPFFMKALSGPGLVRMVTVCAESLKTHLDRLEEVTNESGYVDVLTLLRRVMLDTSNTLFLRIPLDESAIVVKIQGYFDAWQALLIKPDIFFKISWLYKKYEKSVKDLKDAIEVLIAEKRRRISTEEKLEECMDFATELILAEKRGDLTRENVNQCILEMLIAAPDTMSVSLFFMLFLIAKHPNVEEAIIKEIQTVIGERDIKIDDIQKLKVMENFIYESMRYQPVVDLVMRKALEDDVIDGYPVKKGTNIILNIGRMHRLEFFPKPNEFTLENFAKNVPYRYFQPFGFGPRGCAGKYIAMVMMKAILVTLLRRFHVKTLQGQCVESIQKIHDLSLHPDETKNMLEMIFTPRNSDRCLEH

[3] = combination arm (with tamoxifen) of the ATAC trial; cited from earlier work
[4] = test system: postmenopausal women with breast cancer; conditions: five-year ATAC trial, anastrozole alone compared to tamoxifen alone; cited from earlier work

Compound: CCC(=C(c1ccc(O)cc1)c1ccc(O)cc1)c1ccccc1 [Compound 7]
ER-α percent competition (recombinant human ER-α): 80% competition | ER antagonist/agonist character (ER in MCF-7-2a cells): good ER antagonist without significant agonistic side effects

fold improvement in aromatase inhibitory activity compared with 7 [2]: > 5000 fold
Compound: Oc1ccc(C(=C(Cn2ccnc2)c2ccccc2)c2ccc(O)cc2)cc1 [Compound 12, 4,4'-(3-(1H-Imidazol-1-yl)-2-phenylprop-1-ene-1,1-diyl)diphenol]
PGR mRNA expression level in the presence of 10 nM E2 (E2 alone = 100%) [1]: 26-31%

Compound: Oc1ccc(C(Cn2ccnc2)=C(c2ccc(O)cc2)c2ccc(O)cc2)cc1 [Compound 18a, 4,4',4”-(3-(1H-Imidazol-1-yl)prop-1-ene-1,1,2-triyl)triphenol]
PGR mRNA expression level in the presence of 10 nM E2 (E2 alone = 100%) [1]: 26-31%

Compound: Oc1ccc(C(=C(Cn2ccnc2)c2ccc(O)c(F)c2)c2ccc(O)cc2)cc1 [Compound 18b, 4,4'-(2-(3-Fluoro-4-hydroxyphenyl)-3-(1H-imidazol-1-yl)prop-1-ene-1,1-diyl)diphenol]
PGR mRNA expression level in the presence of 10 nM E2 (E2 alone = 100%) [1]: 26-31%

Compound: Nc1ccc(C(Cn2ccnc2)=C(c2ccc(O)cc2)c2ccc(O)cc2)cc1 [Compound 26, 4,4'-(2-(4-Aminophenyl)-3-(1H-imidazol-1-yl)prop-1-ene-1,1-diyl)diphenol]
PGR mRNA expression level in the presence of 10 nM E2 (E2 alone = 100%) [1]: 26-31%

Compound: CC(C)(C#N)c1cc(Cn2cncn2)cc(C(C)(C)C#N)c1 [anastrozole]
lowering of serum concentration of anastrozole in the combination arm [3]: 27% | improvement of disease-free survival [4]: 13% | reduction in occurrence of contralateral breast cancer [4]: 42% | reduction in risk of distant metastasis [4]: 14% | reduction in the time-to-recurrence [4]: 21%

Compound: Endoxifen
PGR mRNA expression level in the presence of 10 nM E2 (E2 alone = 100%) [1]: 10%
